Results as given in ChEMBL document CHEMBL1629663, “Postantibiotic effects of telavancin against 16 gram-positive organisms” (Antimicrob Agents Chemother, 2009).
Converted amounts (≈) assume the structure as drawn.

Key:
Assay type in all cases: functional
[1] = test system: Streptococcus pyogenes; test: Antimicrobial activity against Streptococcus pyogenes HMC 414 assessed as time required to induce post antibiotic sub-MIC effect at 0.4 times MIC […] by plate counting method
Outline: (§1)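 Mueller-Hinton broth cultures of about 5 × 10^6 CFU/ml were pre-exposed to telavancin at 10× MIC for 1 h at 35°C, then diluted 1:1,000. Telavancin was re-added to final 0.2, 0.3 or 0.4× MIC, alongside a drug-free tube. Viable counts were taken before exposure, after dilution, then every 2 h until McFarland no. 1 turbidity. Duration comes from log10 CFU/ml-versus-time plots; two separate experiments with fresh inocula.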

[2] = test system: Staphylococcus aureus; test: Antimicrobial activity against vancomycin-susceptible-, methicillin-resistant Staphylococcus aureus 1306 by microdilution method
[3] = test system: Staphylococcus aureus; test: Antimicrobial activity against vancomycin-intermediate-, methicillin-resistant Staphylococcus aureus 555 assessed as time required to induce sub-MIC effect at 0.3 times MIC […] by plate counting method
Outline: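 SME, viable plate count method: no prior drug exposure. About 5 × 10^6 CFU/ml in Mueller-Hinton broth at 35°C received 0.2, 0.3 or 0.4× MIC, alongside a drug-free tube. Counts were taken at the start, then every 2 h until McFarland no. 1 turbidity, as log10 CFU/ml against time. Two separate experiments, each with a new inoculum.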

[4] = test system: Staphylococcus aureus; test: Antimicrobial activity against vancomycin-resistant-, methicillin-resistant Staphylococcus aureus 510 by microdilution method
[5] = test system: Staphylococcus aureus; test: Antimicrobial activity against vancomycin-resistant-, methicillin-resistant Staphylococcus aureus 510 assessed as post-antibiotic effect at 10 times MIC pre-exposed for 1 hr by plate counting method
Outline: (§2)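 Direct colony suspensions (~5 × 10^6 CFU/ml) were exposed to 10× MIC for 1 h at 35°C with shaking in Mueller-Hinton broth, then diluted 1:1,000 to remove drug. Viable plate counts were taken before exposure, at 0 h, then every 2 h until turbidity reached McFarland 1. PAE = T − C, the time for counts to rise 1 log10 versus the unexposed control. Two separate experiments were run.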

[6] = test system: Staphylococcus aureus; test: Antimicrobial activity against vancomycin-susceptible-, methicillin-resistant Staphylococcus aureus 1306 assessed as post-antibiotic effect at 10 times MIC pre-exposed to Telavancin for 1 hr by plate counting method; outline: as §2
[7] = test system: Staphylococcus aureus; test: Antimicrobial activity against vancomycin-intermediate-, methicillin-resistant Staphylococcus aureus 555 assessed as time required to induce post antibiotic sub-MIC effect at 0.4 times MIC […] by plate counting method
Outline: (§3)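 PAE was first induced with 10× MIC for 1 h at 35°C (inoculum about 5 × 10^6 CFU/ml, Mueller-Hinton broth) and ended by 1:1,000 dilution. Cultures were then split and given 0.2, 0.3 or 0.4× MIC, with one tube left without drug. Viable counts were taken before exposure, after dilution, then every 2 h until McFarland no. 1 turbidity. Two separate experiments, each with a new inoculum.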

[8] = test system: Staphylococcus aureus; test: Antimicrobial activity against vancomycin-susceptible-, methicillin-resistant Staphylococcus aureus ATCC 33591 assessed as time required to induce post antibiotic sub-MIC effect at 0.2 times MIC pre-exposed to Telavancin […] by plate counting method
Outline: (§4)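 After 1 h preexposure to 10× MIC at 35°C and 1:1,000 dilution, cultures were split, and drug was re-added to final 0.2, 0.3 or 0.4× MIC, with a drug-free tube. Viable counts were taken every 2 h until McFarland 1 turbidity. Duration was derived from log10 CFU/ml versus time curves. Two experiments were run, each with a new inoculum.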

[9] = test system: Staphylococcus aureus; test: Antimicrobial activity against vancomycin-susceptible-, methicillin-resistant Staphylococcus aureus 1130 by microdilution method
[10] = test system: Staphylococcus aureus; test: Antimicrobial activity against heterogenous vancomycin-intermediate-, methicillin-resistant Staphylococcus aureus 873 by microdilution method
[11] = test system: Staphylococcus aureus; test: Antimicrobial activity against vancomycin-susceptible-, methicillin-resistant Staphylococcus aureus ATCC 33591 by microdilution method
[12] = test system: Streptococcus pyogenes; test: Antimicrobial activity against Streptococcus pyogenes HMC 414 assessed as time required to induce sub-MIC effect at 0.3 times MIC exposed for 2 hrs by plate counting method
Outline: (§5)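 Unexposed Mueller-Hinton broth cultures (about 5 × 10^6 CFU/ml, 35°C) were handled as in the PA-SME set but without the 10× MIC pre-exposure. They were diluted 1:1,000, then given telavancin at final 0.2, 0.3 or 0.4× MIC, with a drug-free control. Viable counts were taken every 2 h until McFarland no. 1 turbidity. Effect duration comes from log10 CFU/ml-time plots; two separate experiments with new inocula.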

[13] = test system: Streptococcus pyogenes; test: Antimicrobial activity against Streptococcus pyogenes HMC 414 assessed as time required to induce sub-MIC effect at 0.4 times MIC exposed for 2 hrs by plate counting method; outline: as §5
[14] = test system: Staphylococcus aureus; test: Antimicrobial activity against vancomycin-susceptible-, methicillin-resistant Staphylococcus aureus 1307 assessed as time required to induce post antibiotic sub-MIC effect at 0.2 times MIC pre-exposed to Telavancin […] by plate counting method; outline: as §4
[15] = test system: Staphylococcus aureus; test: Antimicrobial activity against heterogenous vancomycin-intermediate-, methicillin-resistant Staphylococcus aureus 618 assessed as time required to induce post antibiotic sub-MIC effect at 0.3 times MIC […] by plate counting method; outline: as §3
[16] = test system: Staphylococcus aureus; test: Antimicrobial activity against vancomycin-susceptible-, methicillin-resistant Staphylococcus aureus ATCC 33591 assessed as time required to induce post antibiotic sub-MIC effect at 0.4 times MIC […] by plate counting method; outline: as §4
[17] = test system: Enterococcus faecalis; test: Antimicrobial activity against Enterococcus faecalis HMC 571 assessed as time required to induce post antibiotic sub-MIC effect at 0.3 times MIC […] by plate counting method; outline: as §1
[18] = test system: Staphylococcus aureus; test: Antimicrobial activity against vancomycin-intermediate-, methicillin-resistant Staphylococcus aureus 770 assessed as time required to induce post antibiotic sub-MIC effect at 0.4 times MIC […] by plate counting method; outline: as §3
[19] = test system: Staphylococcus aureus; test: Antimicrobial activity against vancomycin-intermediate-, methicillin-resistant Staphylococcus aureus 555 assessed as post-antibiotic effect at 10 times MIC pre-exposed to Telavancin for 1 hr by plate counting method
Outline: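 Viable plate count method in Mueller-Hinton broth. Direct colony suspension inoculum of about 5 × 10^6 CFU/ml was exposed to 10× MIC for 1 h at 35°C in a shaking water bath, then diluted 1:1,000 to remove drug. Counts were taken before exposure, at 0 h, then every 2 h until McFarland no. 1 turbidity. PAE = T − C, the time to a 1 log10 rise versus an unexposed growth control.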

[20] = test system: Enterococcus faecalis; test: Antimicrobial activity against Enterococcus faecalis HMC 571 assessed as time required to induce sub-MIC effect at 0.3 times MIC exposed for 2 hrs by plate counting method; outline: as §5
[21] = test system: Streptococcus pyogenes; test: Antimicrobial activity against Streptococcus pyogenes HMC 414 assessed as time required to induce post antibiotic sub-MIC effect at 0.3 times MIC exposed for […] by plate counting method; outline: as §1
[22] = test system: Staphylococcus aureus; test: Antimicrobial activity against vancomycin-susceptible-, methicillin-resistant Staphylococcus aureus 1306 assessed as time required to induce sub-MIC effect at 0.4 times MIC exposed for 2 hrs by plate counting method
Outline: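 Sub-MIC effect: cultures not preexposed to drug were diluted and handled as in the PA-SME procedure in Mueller-Hinton broth with final 0.2, 0.3 or 0.4× MIC, plus a drug-free control. Viable plate counts were taken every 2 h until McFarland 1 turbidity. Duration was derived from growth curves. Two experiments were run, each with a new inoculum.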

CCCCCCCCCCNCCN[C@@]1(C)C[C@H](O[C@H]2[C@H](Oc3c4cc5cc3Oc3ccc(cc3Cl)[C@@H](O)[C@@H](NC(=O)[C@@H](CC(C)C)NC)C(=O)N[C@@H](CC(N)=O)C(=O)N[C@H]5C(=O)N[C@H]3C(=O)N[C@H](C(=O)N[C@H](C(=O)O)c5cc(O)c(CNCP(=O)(O)O)c(O)c5-c5cc3ccc5O)[C@H](O)c3ccc(c(Cl)c3)O4)O[C@H](CO)[C@@H](O)[C@@H]2O)O[C@@H](C)[C@H]1O [TELAVANCIN]
PAE [1]: > 10.7 h | MIC [2]: 0.12 µg/mL (≈ 0.0684 µM) | PAE [3]: 1.7 h | MIC [4]: 0.5 µg/mL (≈ 0.285 µM) | PAE [5]: 1.3 h | PAE [6]: 1.8 h | PAE [7]: > 10.3 h | PAE [8]: 7.7 h | MIC [9]: 0.12 µg/mL (≈ 0.0684 µM) | MIC [10]: 0.12 µg/mL (≈ 0.0684 µM) | MIC [11]: 0.25 µg/mL (≈ 0.142 µM) | PAE [12]: 0 h | PAE [13]: 0.4 h | PAE [14]: 6 h | PAE [15]: 8.3 h | PAE [16]: > 10 h | PAE [17]: 7.2 h | PAE [18]: 9.6 h | PAE [19]: 3.4 h | PAE [20]: 2.6 h | PAE [21]: > 10.7 h | PAE [22]: 6 h
